# KCNK9 inh = blocks the human KCNK9 two-pore domain potassium channel. HEK293 KCNK9, FluxOR thallium flux fluorescence; hits give low values. B-score at 10 µM. hit rate 1.2% among 310,000. AID 488922;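 active means ratio B-score over 3 SD below the library mean, with starting fluorescence within 5 SD of its mean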;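 further: negative B-score means less thallium flux so channel inhibition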
# KCNK3 inh = human KCNK3 channel inhibition, primary screen. O14649. CHO-KCNK3 thallium flux, FluxOR fluorescence; hits give low values. B-score at 10 µM. hit rate 0.84% among 340,000;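 active means B-score under library mean minus 4 SD, starting fluorescence ratio at most library mean plus 5 SD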;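 further: more negative B-score means stronger inhibition of thallium flux through KCNK3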
# Target sequence (O14649 whole entry, looked up): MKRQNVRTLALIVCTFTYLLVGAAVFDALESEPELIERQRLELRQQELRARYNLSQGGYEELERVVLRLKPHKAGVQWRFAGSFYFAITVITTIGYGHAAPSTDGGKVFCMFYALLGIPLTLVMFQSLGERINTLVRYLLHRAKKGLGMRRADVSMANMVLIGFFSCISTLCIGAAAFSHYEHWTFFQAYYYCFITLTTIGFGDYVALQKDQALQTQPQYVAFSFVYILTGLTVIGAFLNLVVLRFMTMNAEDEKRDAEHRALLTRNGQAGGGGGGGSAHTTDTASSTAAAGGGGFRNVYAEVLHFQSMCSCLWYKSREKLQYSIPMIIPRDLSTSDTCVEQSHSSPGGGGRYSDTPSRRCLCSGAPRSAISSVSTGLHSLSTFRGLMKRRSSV
# KCNQ1 inh = blocks the human KCNQ1 potassium channel; P51787; CHO-K1 KCNQ1, FluxOR thallium flux fluorescence; hits give high values; B-score at 10 µM; hit rate 1.3% among 310,000; AID 2642;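 active means compounds whose thallium flux B-score, printed positive for inhibition, exceeds three library SD while starting fluorescence stays within three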;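 further: channel opened by potassium depolarization with thallium stimulus after 20 min compound exposure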
# hERG protect = shields human hERG channel from block by proarrhythmic agents | hit rate 0.51% among 310,000 | CHO-hERG, FluxOR thallium flux, dofetilide IC70 present | activation (rescue from dofetilide block), less the hit threshold, % at 10 µM | Q12809 | AID 1511;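 active means activation above the mean of controls blocked by dofetilide plus 5 SD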;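 further: thallium influx through hERG after potassium depolarization seen as dye fluorescence rise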
# PHOSPHO1 block = PHOSPHO1 (human) inhibition. recombinant PHOSPHO1, absorbance phosphatase assay. hit rate 1.1% among 290,000. Q8TCT1. inhibition, % at 13.3 µM; in the data active means inhibition above about 60%
# KCNQ1 act = human KCNQ1 channel potentiation or activation | P51787 | CHO-K1 KCNQ1, thallium flux FluxOR fluorescence; hits give high values | B-score at 10 µM | hit rate 0.35% among 310,000 | AID 2648;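 active means fluorescence ratio B-score, a plate-corrected score, at least three library SD, with initial intensity B-score within 5 SD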
#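 Medium – assay buffer, equal DMSO in all wells · Material – CHO-K1 cell line with stable KCNQ1 potassium channel expression · Signal – kinetic FluxOR thallium fluorescence, 10-s 1-Hz baseline, 110-s post-stimulus read · Compound – single concentration per compound, DMSO matched to controls · Schedule – 37 °C overnight plating, 90-min dark dye load, 20-min compound pretreatment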
# * = called active by the depositor; i = inactive; · = not tested or not shown. In the library only some 4% were active in any assay of this set; here they are far more common.
SMILES,KCNK9 inh,KCNK3 inh,KCNQ1 inh,hERG protect,PHOSPHO1 block,KCNQ1 act
COc1ccc(C(CCN2CCOCC2)c2c(O)cc(OC)cc2OC)cc1 (stereo unspecified),i,i,i,-5,4,i
CN(C)CCCN(C(=O)c1cc2cc([N+](=O)[O-])ccc2s1)c1nc2cc3c(cc2s1)OCCO3,i,i,6*,-16,·,i
COCCCN=C1NN=C(c2cc(C)n(-c3ccccc3F)c2C)CS1,i,i,i,-9,7,i
COc1ccc(NC(=O)CN2CCN(CC(=O)Nc3ccc(OC)c(OC)c3)CC2)cc1,·,i,·,·,42,·
O=C(Nc1ccc(S(=O)(=O)Nc2nccs2)cc1)/C(=C/c1ccccc1Cl)NC(=O)c1ccccc1,i,i,i,-6,3,i
CCCCCCOC(=O)Sc1nc2ccccc2o1,i,i,i,-9,86*,i
O=C(Nc1cccc(NC(=O)c2ccco2)c1)c1ccccc1,-7.6*,i,i,-10,32,i
Cc1nc2sc(-c3ccccc3)cc2c(=O)[nH]1,i,i,i,-2,1,i
Cc1cc(-c2csc(N)n2)c(C)n1CCc1ccccc1,i,i,i,-16,-4,i
O=C(N/C(=C\c1ccccc1)C(=O)N1CCOCC1)c1ccccc1Cl,i,i,i,-12,63*,i
O=C(NC(=S)Nc1cccc(Cl)c1N1CCCCC1)c1cccs1,i,i,i,7.2*,0,24*
OC1(c2cn(Cc3ccccc3)nn2)CCCCC1,i,i,i,-4,-4,i
CCc1cc2c(=O)c(-c3ccc4c(c3)OCCO4)coc2cc1OS(C)(=O)=O,i,i,6*,-12,-6,i
CC(=O)c1cc2ccc(O)cc2oc1=O,i,i,7*,-19,-12,i
O=S(=O)(Nc1cc(Sc2cccc3cccnc23)c(O)c2ccccc12)c1ccccc1,i,·,i,-3,60*,i
COc1cccc(CNC23CC4CC(CC(C4)C2)C3)c1OCc1ccccc1,i,i,6*,-11,23,i
COc1ccccc1NC(=O)N1CCCC1C(=O)Nc1ccc2c(c1)OCO2 (stereo unspecified),i,i,i,-14,20,i
NC(N)=N/N=C/c1ccc(OCc2ccccc2)c(OCc2ccccc2)c1,i,i,6*,-18,4,i
S=C(NCCNCc1ccccc1)NC1CCCCC1,-7.1*,·,i,-15,-110,i
CCOc1ccc(-c2cc(N3C(=O)Nc4ccccc4N3O)n[nH]2)cc1,i,i,i,-2,52,i
COc1ccccc1-c1nnc(SCCN2CCOCC2)n1-c1ccc(C)cc1,i,i,i,4,69*,i
C=CCc1c(C)[nH]c(=S)c(C#N)c1C,i,i,i,4,83*,i
CCCOc1ccc2nc(C)c(CCC)c(SC(=N)N)c2c1,i,i,i,-6,67*,i
CCC1CCCCN1Cc1ccc(CNC(=O)CCc2nnc3ccc(N4CCCCC4)nn23)o1 (stereo unspecified),i,i,i,-1,22,i
S=C(N/N=C/c1ccccc1Cl)Nc1cccc(Cl)c1Cl,i,i,i,9.8*,36,12*
NC(=O)C[C@@H]1NC(=O)c2cc([N+](=O)[O-])cc(F)c2NCCCC[C@@H](C(N)=O)NC(=O)[C@H](CO)NC1=O,·,·,·,·,-9,·
CC(C)CC(=O)c1c[nH]c(C(=O)NCC2CCCO2)c1 (stereo unspecified),i,i,i,-9,21,i
COc1ccc(C2NC(Cc3ccccc3)(C(=O)O)C3C(=O)N(c4ccccc4OC)C(=O)C23)cc1 (stereo unspecified),i,i,i,-8,-10,i
C/C(=N\NC(=S)NCCc1ccccc1)c1ccc(O)cc1O,i,i,i,-23,17,i
